Entries after “also recorded” stand apart in the source; their conditions may differ. A value given as a limit tells only on which side of the number the result lay.

Data set [1] concerns core^S. As to the kind of experiment: ITC with core^S. The data set is classed as binding, HIV-1. The note with it: C34 0.05–0.1 mM into 5–10 μM core^S, 10 mM Tris-HCl pH 7.6, 150 mM NaCl, 25 °C, iTC200.
Data set [2] has as its system 5-helix. The note with it: 5-fold molar excess C34, 200 μg 5-helix, 10 mM Tris-HCl pH 7.6, 150 mM NaCl.
In another data set the test system is HIV-1 fusion. The note with it: ref [17] Markosyan et al.; cited from earlier work.
Data set [3] concerns core^S. The data set is described as follows: SEC titration of C34-AL647 into core^S. The data set is classed as binding, HIV-1. The note with it: fits of 280 and 609+650 nm peak areas.
In data set [4] the test system is core^S. The data set is described as follows: SEC-MALS binding stoichiometry with core^S. On the set-up: species or system HIV-1.
Data set [5] relates to core^S. The data set is described as follows: Native-PAGE band shift with core^S. The data set is classed as binding, HIV-1. The note with it: 10 μM core^S, 30 min, room temperature, 20% homogeneous gel.
Data set [6] concerns core^SP. As to the kind of experiment: Circular dichroism of core^SP with and without C34. More on the design: species or system HIV-1. The note with it: core^SP 2.5 μM trimer, 5-fold excess C34, buffer A pH 7.6, 20 °C. In a few lines: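 CoreSP (N-HR and C-HR peptides counted as one unit) is used at 2.5 μM trimer, alone or with a 5-fold molar excess of C34, in 10 mM Tris-HCl pH 7.6 with 150 mM NaCl. Spectra are recorded at 20 °C in a 0.1 cm path-length flat cell. α-Helical content is estimated by CDNN.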
Background: CD spectra are sensitive to the conformation of chiral molecules.

The test system of data set [7] is core^SP. The data set is described as follows: SEC titration of C34-AL647 into core^SP. The class given is binding, HIV-1.
Data set [8] concerns 5-helix.
The test system of data set [9] is core^SP. The data set is described as follows: SEC-MALS and SEC displacement of C38 / C38-AL647 from core^SP. The data set is classed as binding, HIV-1. The note with it: 5-fold molar excess C34, SEC–MALS, confirmed with core^SP-AL647. (In general: SEC sorts molecules by how far they enter the pores of the column.)
For data set [10], the system named is core^S. As to the kind of experiment: Circular dichroism of core^S with and without C34. On the set-up: species or system HIV-1.
Another data set relates to N-Cys core^S. The data set is described as follows: DEER EPR of N-Cys core^S with and without C34. More on the design: species or system HIV-1. The note with it: 50 μM subunits, 1.2-fold molar excess C34, Q-band, 50 K.
The subject of the next data set is 6-helix. The data set is described as follows: SEC-MALS binding stoichiometry with 6-helix. On the set-up: species or system HIV-1. The note with it: 5-fold molar excess C34, 200 μg 6-helix, 10 mM Tris-HCl pH 7.6, 150 mM NaCl.
The target of data set [11] is single-chain six-helix bundle (6-helix) (HIV-1) (UniProt P04578). As to the kind of experiment: SEC-MALS.
The target of data set [12] is single-chain five-helix bundle (5-helix) (HIV-1) (UniProt P04578). The data set is described as follows: SEC-MALS.
Data set [13] concerns the molecule itself. As to the kind of experiment: composition gradient–MALS.

As for Ac-C-HR^628–661-NH2 [C34], the “heat signature in ITC with core^S” value with core^S [1] was “did not yield a heat signature”. In addition, the “binding to 5-helix (stoichiometry)” value in the data set on 5-helix [2] is listed as “binds with a 1:1 stoichiometry”. Also, the “time window of fusion inhibitory activity” value in the data set on HIV-1 fusion is “can extend from the point at which the prehairpin intermediate of gp41 becomes accessible through the formation of late prebundle intermediates and labile pore formation, but not after irreversible formation of the six-helix bundle”. The “cooperativity of binding to core^S” value in the data set on core^S [3] is recorded as “no evidence of any cooperativity”. Further, the “binding stoichiometry with core^S” value in the data set on core^S [4] (5-fold molar excess C34, 10 mM Tris-HCl pH 7.6, 150 mM NaCl) was “one core^S trimer to two C34 peptides with no dissociation of the core^S trimer; also recorded: binding of two C34 molecules to one core^S trimer”. The “evidence for a 1:3 core^S–(C34)3 complex” value in the data set with core^S [4] (SEC–MALS and band-shift assays) was “no evidence of the existence of a 1:3 core^S–(C34)3 complex”. In addition, in the data set on core^S [5], the “binding to core^S by native-PAGE” value is “even at 3:1 and 3:2 core^S:C34 ratios (Figure 4C) a significant amount of complex comprising two C34 molecules bound to one core^S trimer is formed; also recorded: binding of C34 is clearly evident”. Besides, the “change in helicity of core^SP on C34 binding” value in the data set on core^SP [6] is reported as “no change in helicity”. In addition, in the data set on core^SP [7] (core^SP, value in discussion), the “equilibrium constant for the exchange reaction of C34 with C38” value stood at 0.9. Further, in the data set on core^SP [7] (fits of 609+650 nm peak areas), the “cooperativity of exchange with core^SP” value is given as “no evidence of any cooperativity”. Besides, the “binding to 5-helix by native-PAGE” value in the data set with 5-helix [8] (native-PAGE, room temperature) is given as “binding of C34 is clearly evident”. Also, the “stoichiometry of binding to 5-helix by native-PAGE” value in the data set on 5-helix [8] (positive control) is on record as 1:1 stoichiometry of binding. Further, the “displacement of C38 from core^SP” value with core^SP [9] is “binding of C34 to core^SP is accompanied by displacement of C38”. The “increase in helicity of core^S on C34 binding” value in the data set with core^S [10] (core^S 7 μM trimer, 5-fold molar excess C34, buffer A pH 7.6, 20 °C) was ~ 18%. The “additional residues in helical conformation of core^S trimer” value in the data set on core^S [10] (two C34 bound, two C28 C-HR displaced, 5-fold molar excess C34) is reported as 30 residues. Besides, in the data set with N-Cys core^S, the “effect of C34 on DEER dipolar evolution data / P(r) of N-Cys core^S” value is “negligible effect”. The “binding to 6-helix (stoichiometry)” value in the data set with 6-helix is given as “weak binding of C34 as a 1:1 complex”.
“C34 peptide (chemically synthesized, Ac-C-HR^628–661-NH2) (from UniProt P04578 628-661)” had a stoichiometry N (C34 per 6-helix) in data set [11] of 1. Further, in data set [12], the stoichiometry N (C34 per 5-helix) amounted to 1.

B1: core^S (N34^546–579-(L6)-C28^628–655), homotrimeric six-helix bundle of gp41 (domain or fragment)
chain: SGIVQQQNNLLRAIEAQQHLLQLTVWGIKQLQARSGGRGGWMEWDREINNYTSLIHSLIEESQNQQEK
With B1, the Kd (as a rule, a measure of binding affinity in units of concentration) in data set [13] is less than 250 nM.

These data come from article PMC5576721 (Biochemistry, 2015).
